The test system of data set [1] is Streptococcus pyogenes. Put plainly: Antibacterial activity against Streptococcus pyogenes after 18 hrs by macro-dilution test. The data set is classed as functional. An outline of the steps: (§1)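 Tube macro-dilution. Compounds in DMSO serially diluted to final […]. 24 h old inoculum added to each tube. Standard inoculum […]. Incubated 18 h at 37 °C. MIC is the lowest concentration with no visible growth, read visually. DMSO negative and amoxicillin positive controls.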

Data set [2] concerns Salmonella typhimurium. Put plainly: Antibacterial activity against Salmonella Typhimurium measured at MIC after 18 hrs by halo zone test. The class given is functional, Salmonella enterica subsp. enterica serovar Typhimurium. An outline of the steps:
(§2)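 Disk diffusion. Strains subcultured 18 h at 37 °C in BHI, then suspended in saline by McFarland to about 10⁵ CFU/mL. Suspension mixed 1:1 with antibiotic agar at 40 °C and plated. 6.0 mm paper disks loaded with dilutions from a DMSO stock (1 mg per 100 of DMSO). Incubated 18 h at 36 °C. Inhibition zone (mm) measured at the MIC. Amoxicillin and DMSO disks as controls.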

Data set [3] deals with Staphylococcus aureus. Put plainly: Antibacterial activity against Staphylococcus aureus measured at MIC after 18 hrs by halo zone test. The class given is functional. An outline of the steps: as §2
Data set [4] relates to Staphylococcus aureus. Put plainly: Antibacterial activity against Staphylococcus aureus after 18 hrs by macro-dilution test. The class given is functional. The method in brief:
as §1

Data set [5] concerns Escherichia coli. Put plainly: Antibacterial activity against Escherichia coli measured at MIC after 18 hrs by halo zone test. The class given is functional. An outline of the steps:
as §2

Data set [6] relates to Escherichia coli. Put plainly: Antibacterial activity against Escherichia coli after 18 hrs by macro-dilution test. The class given is functional. The method in brief: as §1
The subject of data set [7] is Salmonella typhimurium. Put plainly: Antibacterial activity against Salmonella Typhimurium after 18 hrs by macro-dilution test. The data set is classed as functional, Salmonella enterica subsp. enterica serovar Typhimurium. As to conditions: Salmonella enterica. The method in brief:
as §1

In data set [8] the test system is Streptococcus pyogenes. Put plainly: Antibacterial activity against Streptococcus pyogenes measured at MIC after 18 hrs by halo zone test. The class given is functional. The method in brief:
as §2

Data set [9] in a line: Cytotoxicity against rat H9c2 cells assessed as cell viability at 1.57 to 200 mg/mL after 48 hrs by MTT assay. The data set is classed as cell-based. Particulars: read-out: Activity. An outline of the steps:
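Subconfluent H9c2 cardiac myoblasts treated with increasing concentrations for 48 h at 37 °C in 5% CO₂, alongside untreated cells. Then washed in PBS and given MTT (5 mg/mL) for 45 min at 37 °C. Crystals dissolved in acid isopropanol, absorbance read at 570 nm. Viability is absorbance of treated relative to untreated cells. Triplicate. DMSO and amoxicillin controls.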
A general note: Tetrazolium assays rely on reduction of a dye to a coloured formazan, in cell work by metabolically active cells.

Setting [10] is: in the assay text read “1.57 to 200 ug/mL” for “1.57 to 200 mg/mL”.

In brackets after ≈: the same amount, converted by molar mass.

As a reminder, the MIC is the lowest concentration found to suppress growth. Read a low MIC as greater potency. For `CC(=O)N1N=C(N(C(C)=O)C2CCCC2)SC1c1cc2ccccc2nc1Cl` (stereo not given), the MIC in the data set with Streptococcus pyogenes [1] is 32 µg/mL (≈ 76.8 µM); against Staphylococcus aureus [4], 32 µg/mL (≈ 76.8 µM); in the data set with Escherichia coli [6], 64 µg/mL (≈ 154 µM); against Salmonella typhimurium [7] it was 32 µg/mL (≈ 76.8 µM). In addition, the “inhibition zone (IZ)” value was found to be 18.6 mm in the data set with Salmonella typhimurium [2], 20.63 mm in the data set on Staphylococcus aureus [3], 19.79 mm in the data set on Escherichia coli [5] and 19.93 mm with Streptococcus pyogenes [8]. Besides, the viability at 48 h in data set [9] (setting [10]) is > 80%.

As to `CC(=O)N(C1=NN(C(C)=O)C(c2cc3ccccc3nc2Cl)S1)c1cc(F)ccc1F` (stereo not given), the minimum inhibitory concentration (MIC) in the data set on Streptococcus pyogenes [1] was 64 µg/mL (≈ 139 µM); against Staphylococcus aureus [4], 16 µg/mL (≈ 34.7 µM); against Escherichia coli [6] it was 32 µg/mL (≈ 69.4 µM); in the data set on Salmonella typhimurium [7], 32 µg/mL (≈ 69.4 µM). In addition, the “inhibition zone (IZ)” value in the data set with Salmonella typhimurium [2] is reported as 16.67 mm; in the data set on Staphylococcus aureus [3] it was 17.41 mm; in the data set with Escherichia coli [5] it was 20.13 mm; in the data set with Streptococcus pyogenes [8], 14.74 mm. The viability at 48 h in data set [9] was > 80%.

Regarding `CC(=O)N(C1=NN(C(C)=O)C(c2cc3cccc(C)c3nc2Cl)S1)c1cc(F)ccc1F` (stereo not given), the MIC with Streptococcus pyogenes [1] amounted to 16 µg/mL (≈ 33.7 µM); with Staphylococcus aureus [4] it was 64 µg/mL (≈ 135 µM); against Escherichia coli [6] it was 64 µg/mL (≈ 135 µM); in the data set with Salmonella typhimurium [7], 32 µg/mL (≈ 67.4 µM). Further, the “inhibition zone (IZ)” value was 16.6 mm in the data set with Salmonella typhimurium [2], 21.99 mm with Staphylococcus aureus [3], 15.36 mm with Escherichia coli [5] and 16.13 mm in the data set on Streptococcus pyogenes [8]. The viability at 48 h in data set [9] was > 80%.

Consider `CC(=O)N(C1=NN(C(C)=O)C(c2cc3cccc(Cl)c3nc2Cl)S1)c1ccc([N+](=O)[O-])cc1` (stereo not given), for which the MIC against Streptococcus pyogenes [1] came to 64 µg/mL (≈ 127 µM); with Staphylococcus aureus [4], 32 µg/mL (≈ 63.4 µM); against Escherichia coli [6], 32 µg/mL (≈ 63.4 µM); against Salmonella typhimurium [7], 32 µg/mL (≈ 63.4 µM). Besides, the “inhibition zone (IZ)” value in the data set with Salmonella typhimurium [2] worked out at 17.25 mm; in the data set on Staphylococcus aureus [3], 19.81 mm; in the data set on Escherichia coli [5], 12.56 mm; in the data set on Streptococcus pyogenes [8] it was 16.32 mm. Moreover, in data set [9] (setting [10]), the viability at 48 h is > 80%.

For the compound `CC(=O)N(C1=NN(C(C)=O)C(c2cc3cccc(C)c3nc2Cl)S1)c1ccccc1C` (stereo not given), the MIC against Streptococcus pyogenes [1] is 32 µg/mL (≈ 70.6 µM); in the data set with Staphylococcus aureus [4], 64 µg/mL (≈ 141 µM); with Escherichia coli [6], 64 µg/mL (≈ 141 µM); against Salmonella typhimurium [7] it was 32 µg/mL (≈ 70.6 µM). The “inhibition zone (IZ)” value with Salmonella typhimurium [2] came out at 16.11 mm; with Staphylococcus aureus [3] it was 15.8 mm; in the data set on Escherichia coli [5], 17.9 mm; with Streptococcus pyogenes [8], 19.14 mm. Also, the viability at 48 h in data set [9] (setting [10]) was > 80%.

(Values after ChEMBL document CHEMBL1799921, “3-(1,3,4-Thiadiazole-2-yl)quinoline derivatives: synthesis, characterization and anti-microbial activity” (Eur J Med Chem, 2011).)
